Data from article PMC10077566 (ACS Omega, 2023).

Legend:
[1] = tested on: U-87-MG cells; assay: Annexin V FITC-propidium iodide apoptosis assay, FACS; assay type: cell-based, human; details: Annexin V FITC/PI quadrant
[2] = tested on: U-87-MG spheroids; assay: Calcein-AM spheroid viability assay; assay type: cell-based, human; details: 10 μM, 24 h; six-day old spheroids, 10000 cells/well
In short: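 Six-day-old U-87-MG spheroids seeded at 10000 cells/well in U-bottom low-attachment 24-well plates from monolayers grown to 70% confluence, in serum-free B27 neuronal basal medium or FBS-supplemented EMEM, with medium changed every 3 days. Exposed to the test compound at 10 μM for 24 h, moved to a fresh plate, washed three times with assay buffer, then stained with 3 μM Calcein-AM for 1 h at 37 °C. Imaged by fluorescence.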

[3] = tested on: primary mouse neurons; assay: MTT cytotoxicity / cell viability, noncancer cells; assay type: cell-based; details: 24 h, n = 3
In short: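 Primary mouse neurons were grown in serum-free DMEM/F12-based neural medium with L-glutamine, HEPES, penicillin/streptomycin and supplement. They were plated at 1×10^4 cells/well and allowed to spread for 24 h at 37 °C, 5% CO2, then treated with the test compound at 2 or 10 μM for 24 h. MTT was added for 4 h, then solubilizing solution for 4 h. Absorbance was read at 560 and 590 nm. Runs were in triplicate, with Student's t tests.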

[4] = biological target: FABP3 (U-138-MG cells) (Homo sapiens, UniProt P05413); assay: FABP3-mediated internalization, antibody labeling and FACS; assay type: cell-based; details: serum-free, 10 μM, FACS, Coralite 594-conjugated FABP3 antibody
Sequence of FABP3 (U-138-MG cells) (P05413 whole entry): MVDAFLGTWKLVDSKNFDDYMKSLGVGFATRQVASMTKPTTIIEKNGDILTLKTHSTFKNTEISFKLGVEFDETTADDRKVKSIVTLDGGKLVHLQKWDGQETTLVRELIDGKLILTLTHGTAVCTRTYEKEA
In short: (§1)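 Cells were kept in serum-free neuronal basal medium with B27 and seeded at 1×10^4 cells/well in 6-well plates, then left to spread for 4 h at 37 °C, 5% CO2. They were incubated with Coralite 594-conjugated anti-FABP3 mouse antibody, then with the test compound (10 μM) for 24 h. Cells were trypsinized, pelleted at […] for 5 min, resuspended in FACS buffer and filtered. Flow cytometry used 582 nm excitation.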

[5] = biological target: FABP3 (U-87-MG cells) (Homo sapiens, UniProt P05413); assay: as above; assay type: cell-based; details: serum-free, 10 μM, FACS, Coralite 594-conjugated FABP3 antibody
Sequence of FABP3 (U-87-MG cells) (P05413 whole entry): as above
In short: as §1

FABP3-mediated internalization [4] | FABP3-mediated internalization [5] | Compound | necrotic cells ([1]; 2 μM) [%] | necrotic cells ([1]; 10 μM) [%] | spheroid viability, Calcein-AM fluorescence [2] | cell viability ([3]; 2 μM) [%] | cell viability ([3]; 10 μM) [%]
 |  | COc1cccc2c1C(=O)c1c(O)c3c(c(O)c1C2=O)C[C@@](O)(C(=O)CO)C[C@@H]3O[C@H]1C[C@H](N)[C@H](O)[C@H](C)O1 [DOX, doxorubicin] | 7.2 | 24 | scattered viable cells were seen throughout the spheroid | 49.3 | 27.2
did not show internalization | did not show internalization | ACGLSGLCVAK [A-COOP-K] |  |  |  |  | 
